Reference: ChEMBL document CHEMBL3588757, “Structure-based design, synthesis and biological testing of piperazine-linked bis-epipodophyllotoxin etoposide analogs” (Bioorg Med Chem, 2015)

What was measured:
Format in all cases: functional
HCC 2998 = assay: Cytotoxicity against human HCC2998 cells by SRB assay
Method in brief: (§1)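 Measured in the NCI-60 human tumour cell line panel using five-dose testing. Growth was recorded at each dose for each cell line, and a GI50 was derived for each line.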

SK-MEL-28 [1] = assay: Cytotoxicity against human SK-MEL-28 cells by SRB assay
Method in brief: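 NCI-60 panel screen; 5-dose testing giving GI50 per cell line, plus a single 10 µM one-dose test. Method details not given beyond the NCI screen.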

OVCAR-8 = assay: Cytotoxicity against human OVCAR8 cells assessed as cell growth at 0.05 uM by SRB assay; conditions: read-out: Activity
SN12C = assay: Cytotoxicity against human SN12C cells assessed as cell growth at 0.05 uM by SRB assay; conditions: read-out: Activity
RXF 393 [2] = assay: Cytotoxicity against human RXF393 cells assessed as cell growth at 5 uM by SRB assay; conditions: read-out: Activity
LOX IMVI = assay: Cytotoxicity against human LOXIMVI cells assessed as cell growth at 0.05 uM by SRB assay; conditions: read-out: Activity
HL-60(TB) [3] = assay: Cytotoxicity against human HL-60(TB) cells assessed as cell growth at 50 uM by SRB assay; conditions: read-out: Activity; method in brief: as §1
A549 = assay: Cytotoxicity against human A549/ATCC cells by SRB assay
BT-549 = assay: Cytotoxicity against human BT549 cells assessed as cell growth at 50 uM by SRB assay; conditions: read-out: Activity
SNB-75 = assay: Cytotoxicity against human SNB75 cells assessed as cell growth at 50 uM by SRB assay; conditions: read-out: Activity
T47D = assay: Cytotoxicity against human T47D cells assessed as cell growth at 50 uM by SRB assay; conditions: read-out: Activity
RPMI-8226 = assay: Cytotoxicity against human RPMI8226 cells assessed as cell growth at 0.05 uM by SRB assay; conditions: read-out: Activity
SR = assay: Cytotoxicity against human SR cells assessed as cell growth at 0.005 uM by SRB assay; conditions: read-out: Activity
RXF 393 [4] = assay: Cytotoxicity against human RXF393 cells assessed as cell growth at 0.005 uM by SRB assay; conditions: read-out: Activity
HL-60(TB) [5] = assay: Cytotoxicity against human HL-60(TB) cells by SRB assay; method in brief: as §1
SK-MEL-28 [6] = assay: Cytotoxicity against human SK-MEL-28 cells assessed as cell growth at 0.005 uM by SRB assay; conditions: read-out: Activity
NCI-H226 = assay: Cytotoxicity against human NCI-H226 cells assessed as cell growth at 0.05 uM by SRB assay; conditions: read-out: Activity
[7] = read-out: LC50 (the source's name)
[8] = read-out: pLC50 (the source's name) (converted)

In the case of COc1cc([C@@H]2c3cc4c(cc3[C@@H](NC(=O)CN3CCN(CCCCCCN5CCN(CC(=O)N[C@@H]6c7cc8c(cc7[C@@H](c7cc(OC)c(O)c(OC)c7)[C@H]7C(=O)OC[C@@H]76)OCO8)CC5)CC3)[C@H]3COC(=O)[C@H]23)OCO4)cc(OC)c1O, the GI50 (HCC 2998; read-out: GI50) is reported as 9.47 µM, the CC50 (HCC 2998; [7]) is reported as > 50 µM and the TGI (HCC 2998; read-out: TGI) is reported as 38.3 µM. For the same molecule, the GI50 (HCC 2998; read-out: pGI50 (converted)) was 9.55 µM, the CC50 (HCC 2998; [8]) was > 50.1 µM and the TGI (HCC 2998; read-out: pTGI (converted)) was 38 µM. For the same molecule, the GI50 (SK-MEL-28 [1]; read-out: GI50) was 6.52 µM, the CC50 (SK-MEL-28 [1]; [7]) was > 50 µM and the TGI (SK-MEL-28 [1]; read-out: TGI) was > 50 µM. For the same molecule, the GI50 (SK-MEL-28 [1]; read-out: pGI50 (converted)) was 6.46 µM, the CC50 (SK-MEL-28 [1]; [8]) was > 50.1 µM and the TGI (SK-MEL-28 [1]; read-out: pTGI (converted)) was > 50.1 µM. It also gave a growth at 0.05 µM (OVCAR-8) of 108%, a growth at 0.05 µM (SN12C) of 97% and a growth at 5 µM (RXF 393 [2]) of 66%. The growth at 0.05 µM (LOX IMVI) was 88%, the growth at 50 µM (HL-60(TB) [3]) was -1% and the GI50 (A549; read-out: GI50) was 0.919 µM. The CC50 (A549; [7]) was > 50 µM, the TGI (A549; read-out: TGI) was 15.2 µM and the GI50 (A549; read-out: pGI50 (converted)) was 0.912 µM. For the same molecule, the CC50 (A549; [8]) was > 50.1 µM, the TGI (A549; read-out: pTGI (converted)) was 15.1 µM and the growth at 50 µM (BT-549) was -40%. It also gave a growth at 50 µM (SNB-75) of -31%, a growth at 50 µM (T47D) of 2% and a growth at 0.05 µM (RPMI-8226) of 86%. The growth at 0.005 µM (SR) was 90%, the growth at 0.005 µM (RXF 393 [4]) was 99% and the GI50 (HL-60(TB) [5]; read-out: GI50) was 0.772 µM. For the same molecule, the CC50 (HL-60(TB) [5]; [7]) was > 50 µM, the TGI (HL-60(TB) [5]; read-out: TGI) was 33.8 µM and the GI50 (HL-60(TB) [5]; read-out: pGI50 (converted)) was 0.776 µM. The CC50 (HL-60(TB) [5]; [8]) was > 50.1 µM, the TGI (HL-60(TB) [5]; read-out: pTGI (converted)) was 33.9 µM and the growth at 0.005 µM (SK-MEL-28 [6]) was 100%. It also gave a growth at 0.05 µM (NCI-H226) of 87%.
